hIAP activ: increases human intestinal alkaline phosphatase activity; P09923; activation factor at 10 µM; purified human IAP, CDP-Star luminescence, 30 min; active compounds read high; 1 = vehicle-only enzyme, 0 = enzyme-free background; AID 2524; 330,000 tested, 0.16% active;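 active = activation factor of the enzyme at least 2-fold when tested at 20 µM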
Target sequence (P09923 whole entry, looked up): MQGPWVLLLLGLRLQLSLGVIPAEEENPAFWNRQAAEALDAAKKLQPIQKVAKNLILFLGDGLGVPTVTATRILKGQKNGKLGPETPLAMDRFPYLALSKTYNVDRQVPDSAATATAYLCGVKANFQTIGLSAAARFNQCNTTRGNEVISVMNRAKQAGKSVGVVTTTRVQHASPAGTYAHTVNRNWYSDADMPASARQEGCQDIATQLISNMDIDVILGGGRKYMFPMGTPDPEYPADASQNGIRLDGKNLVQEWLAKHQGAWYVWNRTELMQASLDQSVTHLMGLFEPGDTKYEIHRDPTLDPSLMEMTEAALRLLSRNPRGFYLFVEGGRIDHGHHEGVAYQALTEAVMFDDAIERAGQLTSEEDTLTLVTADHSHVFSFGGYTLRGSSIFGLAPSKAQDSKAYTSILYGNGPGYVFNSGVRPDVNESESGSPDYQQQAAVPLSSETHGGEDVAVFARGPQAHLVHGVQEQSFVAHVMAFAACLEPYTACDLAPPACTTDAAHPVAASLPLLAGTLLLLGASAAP
bIAP inhibitor: intestinal alkaline phosphatase (bovine) inhibition; purified bovine IAP, CDP-star luminescence, 30 min; inhibition, % at 20 µM; 190,000 tested, under 10 active;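 active = over 50% inhibition of intestinal alkaline phosphatase at 20 µM in the single-dose screen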
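Assay system: bovine IAP enzyme; medium: DEA buffer 100 mM, pH 9.8, with MgCl2 1.0 mM, ZnCl2 0.02 mM; doses: 20 µM single dose; incubation: enzyme reaction for 30 min at room temperature; detection: CDP-star luminescence signal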
hIAP inh: blocks human intestinal alkaline phosphatase. 330,000 tested, 0.12% active. P09923. purified IAP, CDP-Star luminescence, 30 min. inhibition, % at 10 µM;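 active = inhibition reaching a set limit with compound at 10 µM in the primary screen, cut at about 35% in these data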;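 note: plate controls were DMSO wells with enzyme for no effect and no-enzyme buffer wells for full effect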
bIAP activator: intestinal alkaline phosphatase (bovine) activation; purified bovine IAP, CDP-star luminescence, 30 min; active compounds read high; fold of DMSO-control signal, blank-subtracted; activation factor at 20 µM; 200,000 tested, 0.17% active; AID 1016;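 active = activation factor of 2 or more at 20 µM, a signal rise over negative controls twice the positive control's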
mIAP act: mouse IAP activation. 330,000 tested, 0.24% active. activation factor at 10 µM. muIAP, CDP-Star luminescence, 30 min; active compounds read high; 1 = vehicle-only enzyme signal, 0 = enzyme-free wells;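 active = activation factor of at least 2 at 20 µM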
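Assay system: mouse IAP enzyme; Reagent: CDP-Star chemiluminescent phosphatase substrate; Compound: DMSO-dissolved test compounds; Incubation: 30 min, room temperature; Technique: luminescence from enzymatic CDP-Star hydrolysis; Controls: DMSO-only wells and no-enzyme negative control.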
mIAP inh: blocks mouse intestinal alkaline phosphatase; purified mouse IAP, CDP-Star luminescence, 30 min; AID 2806; inhibition, % at 10 µM; 330,000 tested, 0.2% active;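 active = inhibition of at least 40% at 10 µM in the primary screen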;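 note: plate controls were DMSO with enzyme for no effect and no enzyme wells for full effect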
hIAP act confirm: human IAP activation confirmation | shares compounds with hIAP activ | purified IAP, CDP-Star luminescence, 30 min; active compounds read low | activation (%Activity, negative = activation), % at 8.3 µM | 880 tested, 10% active;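 active = at least twofold enzyme activation in any of six single-dose repeats, which the averaged readout prints as negative percent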
Active calls of the source: *; · = no result shown. This is a sample that favours compounds with a hit; in the whole collection about 0.77% have one here.

SMILES | hIAP activ | bIAP inhibitor | hIAP inh | bIAP activator | mIAP act | mIAP inh | hIAP act confirm
CN(C)c1ccc(/C=C2\C(=N)N3N=C(CC(=O)N4CCCCC4)SC3=NC2=O)cc1 | 0.63 | · | 37* | · | 0.72 | 28 | 7
CN(C)c1ccc(N=Nc2cccc(F)c2)cc1 | 0.95 | · | 5 | · | 0.88 | 12 | ·
COC(=O)c1ccc(N/C(C)=C/C(=O)c2ccc(C)o2)cc1 | 0.64 | 2 | 36* | 1 | 0.89 | 12 | -3
CCc1ccc(-c2nc(SCC(=O)NC3CC3)n[nH]2)cc1 | 1.1 | · | -10 | · | 0.95 | 5 | ·
COc1ccc2nc(N3CCC(O)CC3)c(C#N)cc2c1 | 0.65 | -44 | 35* | 1.4 | 1 | -4 | 20
Cc1cc(NC(=O)c2ccc(N3C(=O)C4C5C=CC(C5)C4C3=O)cc2)no1 (centres undefined) | 3* | 6 | -201 | 0.9 | 0.92 | 8 | -161*
Cc1ccc(C(=O)NC(=S)NNC(=O)c2ccccc2O)cc1 | 2.4* | · | -139 | · | 0.7 | 30 | 18
Cc1cc(C)c(C(=O)Nc2ccc(Br)c(C(F)(F)F)c2)c(C)c1 | 1.1 | -9 | -7 | 1.1 | 2.1* | -114 | ·
Cc1cccc(OCC(=O)Nc2cccc(O)c2)c1 | 2.2* | 12 | -117 | 0.9 | 1.1 | -7 | -25
O=c1cc(-c2ccc(O)c(O)c2)oc2cc(O)cc(O)c12 | 0.42 | · | 58* | · | 0.66 | 34 | -2
COc1ccc(NC(=O)NNC(=O)c2cc3ccccc3cc2O)cc1 | 2.3* | · | -134 | · | 0.94 | 6 | 4
Cc1csc(N)n1 | 1 | 12 | -2 | 0.9 | 0.97 | 3 | ·
CC(=O)c1cccc(NC(=O)CSc2ncc(C(=O)Nc3ccccc3)c(=O)n2C)c1 | 1.1 | · | -9 | · | 0.82 | 18 | ·
COc1cc(/C=C2\C(=O)N(c3ccc(NC(C)=O)cc3)N=C2c2ccccc2)ccc1O | 0.63 | 29 | 37* | 0.7 | 0.7 | 30 | -8
Cc1cc(=O)[nH]c(-n2[nH]c3c(c2=O)CCCC3)n1 | 2.3* | -49 | -133 | 1.5 | 0.81 | 19 | 56
COC(=O)C(C(=O)OC)c1ncc(C(F)(F)F)cc1Cl | 0.92 | -124 | 8 | 2.2* | 1 | -4 | ·
Cc1ccc2nc(CCc3nc4ccc(C)cc4[nH]3)[nH]c2c1 | 2.3* | · | -133 | · | 1.1 | -6 | -5
CSc1nsc(SC)c1NC(=O)OCc1ccccc1 | 1.1 | 44 | -8 | 0.6 | 0.97 | 3 | ·
O=c1c(O)c(-c2ccccc2)oc2cc(O)cc(O)c12 | 1.2 | · | -22 | · | 0.94 | 6 | ·
CCC(Oc1ccccc1F)C(=O)NCCCn1ccnc1 (centres undefined) | 0.97 | · | 3 | · | 1.1 | -5 | ·
CC(=O)c1ccc(N2CCN(C(=O)c3ccc(C(=O)c4ccccc4)cc3)CC2)cc1 | 1.1 | · | -14 | · | 1.1 | -10 | ·
c1ccc(-c2nnc(CN3CCCCC3)o2)cc1 | 1 | · | -4 | · | 1.2 | -16 | ·
Cc1ccc(S(=O)(=O)N2CCC(=O)CC2)cc1 | 0.91 | · | 9 | · | 1.1 | -9 | ·
O=C(CNc1cccc(Cl)c1)NNC(=S)NCc1ccccc1 | 1.7 | 0 | -67 | 1 | 0.94 | 6 | ·
COc1ccc(CCNC(=O)c2cc(-c3ccccc3)c(N3CCOCC3)s2)cc1OC | 1.4 | · | -43 | · | 2.2* | -115 | ·
SMILES | hIAP activ | bIAP inhibitor | hIAP inh | bIAP activator | mIAP act | mIAP inh | hIAP act confirm
NNC(=O)/C(=C\c1ccc(Br)cc1)NC(=O)c1cccs1 | 0.89 | 1 | 11 | 1 | 0.84 | 16 | ·
Cc1noc(N)c1C1(O)C(=O)Nc2c(Cl)cc(Cl)cc21 (centres undefined) | 1.1 | 0 | -7 | 1 | 1.1 | -11 | ·
Cn1cccc1-c1cc(C(=O)N/N=C/c2cc(Br)ccc2O)[nH]n1 | 2.5* | · | -154 | · | 0.71 | 29 | -2
COc1ccc(C(CC(=O)Nc2ccccc2OC)n2cccc2)cc1 (centres undefined) | 1 | 11 | -5 | 0.9 | 1 | 0 | ·
COc1ccc(C(=O)Nc2ccc(S(=O)(=O)Nc3nccc(C)n3)cc2)cc1[N+](=O)[O-] | 0.98 | · | 2 | · | 0.96 | 4 | ·
O=C(NCCCCNC(=O)c1ccccc1F)c1ccccc1F | 0.63 | · | 37* | · | 0.91 | 9 | 17
COc1cccc(C(C)NC(=S)NCc2ccc(Cl)cc2)c1 (centres undefined) | 1.2 | 23 | -22 | 0.8 | 2.5* | -148 | ·
C=CCNC(=S)NNC(=O)c1ccc(OCCCC)cc1 | 2.1* | 8 | -108 | 0.9 | 0.91 | 9 | 2
CC(c1ccccc1)N1CC(C(=O)N2CCCC(C(N)=O)C2)CC1=O (centres undefined) | 0.98 | · | 2 | · | 1 | -4 | ·
O=C(NNc1ncnc2c1cnn2-c1cccc(Cl)c1)c1ccco1 | 3.4* | · | -236 | · | 1 | -3 | -42
O=C(NC(=S)NNC(=O)c1ccccc1O)c1ccccc1 | 2.1* | · | -114 | · | 0.71 | 28 | 2
Cc1cc(C(=O)NNC(=O)CCCCC(=O)NNC(=O)c2cc(C)[nH]n2)n[nH]1 | 3.5* | 20 | -254 | 0.8 | 0.73 | 27 | -79
CC(C)CNC(=S)NC1CC2CCCC(C1)N2Cc1ccco1 (centres undefined) | 1.2 | 5 | -16 | 1 | 1.3 | -26 | ·
CC(NC(=S)NC1CCCCC1)c1ccc(C(C)(C)C)cc1 (centres undefined) | 2.3* | · | -133 | · | 5.3* | -431 | -20
O=C(CCCc1ccccc1)Nc1ccnn1C1CCN(Cc2ccccc2F)CC1 | 1.9 | · | -89 | · | 1.4 | -39 | ·
O=C1Nc2ccccc2C1(O)C/C(=N/O)c1ccccc1 (centres undefined) | 0.93 | 9 | 7 | 0.9 | 1 | 0 | ·
Cc1ccc(NC(=S)NC(NC(=O)c2ccco2)C(Cl)(Cl)Cl)cc1 (centres undefined) | 1.1 | 1 | -10 | 1 | 2 | -99 | ·
Cc1ccc(-n2c(SCC(=O)N3CCOCC3)nc(O)cc2=O)cc1 | 1.1 | · | -6 | · | 0.96 | 4 | ·
O=C(CC1Nc2cccc3cccc(c23)NC1=O)Nc1ccccc1 (centres undefined) | 1.1 | -8 | -9 | 1.1 | 0.63 | 37 | ·
CCCCCCCCCCSc1n[nH]c(NC(C)=O)n1 | 1.1 | -234 | -8 | 3.3* | 2.1* | -114 | ·
CC(=O)c1ccc(S(=O)(=O)N2CCC(NC(=O)Nc3cccc(F)c3)CC2)cc1 | 1.2 | -13 | -21 | 1.1 | 1.2 | -21 | ·
COc1ccc(CC2CC(=O)N(c3ccc(C)cc3)C2=O)cc1 (centres undefined) | 2.1* | · | -106 | · | 1 | -2 | 23
COc1c(C)cccc1C(=O)NC(=S)Nc1ccccc1N1CCCC1 | 0.65 | · | 35* | · | 0.89 | 11 | -34
CCS(=O)(=O)NCc1ccc2[nH]c3c(c2c1)CCCC3 | 1 | -5 | -2 | 1 | 1.1 | -8 | ·
